Data reported in ChEMBL document CHEMBL1128232, “Synthesis of novel thiol-containing citric acid analogues. Kinetic evaluation of these and other potential active-site-directed and mechanism-based inhibitors of ATP citrate lyase” (J Med Chem, 1995).

Legend:
ATP-citrate synthase [1] = molecular target: T1, ATP-citrate synthase (Rattus norvegicus, UniProt P16638); assay: Irreversible inactivation of rat ATP-Citrate Lyase; nd=not detectable
T1 sequence (P16638 whole entry): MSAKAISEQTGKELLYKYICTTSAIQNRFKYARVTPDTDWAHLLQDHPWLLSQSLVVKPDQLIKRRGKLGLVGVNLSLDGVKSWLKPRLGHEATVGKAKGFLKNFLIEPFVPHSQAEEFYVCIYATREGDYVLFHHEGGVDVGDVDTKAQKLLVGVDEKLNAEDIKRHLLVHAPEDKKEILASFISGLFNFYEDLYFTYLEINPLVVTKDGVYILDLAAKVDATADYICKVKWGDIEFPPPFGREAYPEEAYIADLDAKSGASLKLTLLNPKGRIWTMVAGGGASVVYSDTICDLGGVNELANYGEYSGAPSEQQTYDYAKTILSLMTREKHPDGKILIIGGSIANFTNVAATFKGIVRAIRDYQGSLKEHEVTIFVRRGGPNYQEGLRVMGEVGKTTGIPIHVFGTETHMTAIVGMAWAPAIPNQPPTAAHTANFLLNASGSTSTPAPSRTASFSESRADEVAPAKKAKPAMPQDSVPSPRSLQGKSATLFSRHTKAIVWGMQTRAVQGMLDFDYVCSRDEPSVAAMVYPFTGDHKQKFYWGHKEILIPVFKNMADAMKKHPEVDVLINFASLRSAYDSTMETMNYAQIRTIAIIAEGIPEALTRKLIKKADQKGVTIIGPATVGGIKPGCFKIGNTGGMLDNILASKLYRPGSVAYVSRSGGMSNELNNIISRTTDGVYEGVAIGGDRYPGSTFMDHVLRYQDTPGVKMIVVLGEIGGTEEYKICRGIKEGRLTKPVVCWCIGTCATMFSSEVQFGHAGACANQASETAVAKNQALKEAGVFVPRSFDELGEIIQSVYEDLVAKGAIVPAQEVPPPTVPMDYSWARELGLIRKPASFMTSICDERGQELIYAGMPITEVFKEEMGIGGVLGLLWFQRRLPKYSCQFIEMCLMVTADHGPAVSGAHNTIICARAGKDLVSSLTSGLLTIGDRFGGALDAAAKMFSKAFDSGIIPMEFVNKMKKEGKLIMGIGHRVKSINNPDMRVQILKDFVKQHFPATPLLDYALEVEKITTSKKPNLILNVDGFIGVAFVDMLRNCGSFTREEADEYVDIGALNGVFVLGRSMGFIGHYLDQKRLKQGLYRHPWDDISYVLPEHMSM
How it was run: (§1)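 Rat liver ATP citrate lyase (purified) incubated with 2 mM inhibitor at 25 °C in Tris-HCl pH 8.0; aliquots withdrawn over 48 h and placed directly into assay cocktail with saturating substrate. Remaining activity read as carbon–carbon cleavage of citrate to detect time-dependent inactivation.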

ATP-citrate synthase [2] = molecular target: T1, ATP-citrate synthase; assay: Reversible binding potential for rat ATP-Citrate Lyase as carbon-carbon bond cleavage activity in citrate substrate
How it was run: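 Purified rat liver enzyme; carbon–carbon cleavage activity measured at 1.0 mM citrate (equal to Km). Ki derived by fitting rate data to the competitive inhibition equation, which reduces under these conditions to V = Vmax/(2 + [I]/Ki).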

ATP-citrate synthase [3] = molecular target: T1, ATP-citrate synthase; assay: Irreversible inactivation was evaluated against rat ATP-Citrate Lyase; nd= Time dependent inactivation was not detectable above thermal decay rate of 5.0 x10E-3 1/h at 2 mM inhibitor at […]; not detectable; how it was run: as §1

Compound	Ki (ATP-citrate synthase [1])	Ki (ATP-citrate synthase [2]) [µM]	Ki (ATP-citrate synthase [3])
O=C1C[C@@](C(=O)O)([C@@H](Cl)C(=O)O)O1	Not detectable	340	–
O=C(O)/C=C(/CC(=O)O)C(=O)O	Not detectable	> 1000	–
CSSC(CC(=O)O)(CC(=O)O)C(=O)O	Not detectable	480	–
C=C(CC(=O)O)C(=O)O [ITACONATE]	Not detectable	> 1000	–
O=C(O)/C=C(\CC(=O)O)C(=O)O [ACONITIC ACID]	Not detectable	> 1000	–
O=C(O)C[C@]1(C(=O)O)O[C@@H]1C(=O)O	Not detectable	400	–

Stronger by Ki (ATP-citrate synthase [2]), values ahead:

Ki (ATP-citrate synthase [1])	Ki (ATP-citrate synthase [2]) [µM]	Ki (ATP-citrate synthase [3])	Compound
Not detectable	58	–	O=C(O)C[C@@](O)(C(=O)O)[C@H](S)C(=O)O
Not detectable	34	–	CSS[C@H](C(=O)O)[C@@](O)(CC(=O)O)C(=O)O
Not detectable	150	–	O=C(O)C[C@@](O)(C(=O)O)[C@@H](S)C(=O)O
Not detectable	295	–	O=C(O)CC(S)(CC(=O)O)C(=O)O
Not detectable	18	–	O=C(O)C[C@]1(C(=O)O)O[C@H]1C(=O)O
–	0.15	Not detectable	O=C(O)C[C@@](O)(C(=O)O)[C@H](O)C(=O)O
Not detectable	29	–	O=C(O)C[C@@](O)(C(=O)O)[C@@H](Cl)C(=O)O
